Test results as given in ChEMBL document CHEMBL1124827, “The preparation of 2'-deoxy-2'-fluoro-1',2'-seconucleosides as potential antiviral agents” (J Med Chem, 1990).
The source made the active and inactive calls.

Key:
LLC-MK2 = assay: In vitro antiviral activity was determined against Punta toro virus in monolayer culture of LLC-MK2 cells; format: functional, cell-based; conditions: Cercopithecidae
Procedure, shortened: (§1)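 Virus was adsorbed for 1 h onto monolayers: H.Ep.2 cells for Adenovirus type 2, LLC-MK2 cells for Punta Toro, and Vero cells for Sicilian sandfly fever. Medium with a range of drug concentrations was then added. On the day of maximum cytopathic effect in virus-control wells, the medium was removed and the monolayers were stained with crystal violet. Cytopathic effect was scored microscopically.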

Vero [1] = assay: In vitro antiviral activity was determined against Yellow Fever virus in monolayer culture of Vero cells; format: functional, cell-based; conditions: Chlorocebus sabaeus
Vaccinia virus = assay: Antiviral activity was determined against Vaccinia virus; format: functional, organism-based; conditions: Orthopoxvirus vaccinia
unidentified adenovirus [2] = assay: (§2) In vitro antiviral activity was determined against Adenovirus type 2 in monolayer culture of H.Ep.2 cells; format: functional, organism-based
Vero [3] = assay: In vitro antiviral activity was determined against Sicilian Sandfly Fever virus in monolayer culture of Vero cells; format: functional, cell-based; conditions: Chlorocebus sabaeus; procedure, shortened: as §1
Vero [4] = assay: In vitro antiviral activity was determined against Japanese encephalitis virus in monolayer culture of Vero cells; format: functional, cell-based; conditions: Chlorocebus sabaeus
Vero [5] = assay: Antiviral activity was determined as inhibition of plaque formation against Rift Valley fever in monolayer culture of Vero cells; format: functional, cell-based; conditions: Chlorocebus sabaeus
[6] = tested on: Vesicular stomatitis virus; assay: Antiviral activity was determined against Vesicular Stomatitus virus; format: functional, organism-based
[7] = tested on: Human immunodeficiency virus 1; assay: Antiviral activity was determined against Human immunodeficiency virus; format: functional, organism-based
unidentified adenovirus [8] = assay: as §2; format: functional, organism-based; procedure, shortened: as §1; remark: listed apart in the source
Pichinde virus = assay: Antiviral activity was determined against Pichinde virus; format: functional, organism-based

Measured: Activity

NC(=O)c1ncn(COC(CO)C(O)CF)n1 (stereo not given)
not listed: [7] | unidentified adenovirus [8] | Pichinde virus
inactive: all other assays above

O=c1ccn(COC(CO)C(O)CF)c(=O)[nH]1 (stereo not given)
not listed: unidentified adenovirus [8] | Pichinde virus
inactive: all other assays above

Cc1cn(COC2COP(=O)(Oc3ccc([N+](=O)[O-])cc3)OC2CF)c(=O)[nH]c1=O (stereo not given)
inactive: Vaccinia virus | unidentified adenovirus [2] | [6]

Nc1nc(O)c2ncn(COC(CO)C(O)CF)c2n1 (stereo not given)
not listed: unidentified adenovirus [2] | Pichinde virus
inactive: all other assays above

Cc1cn(COC(CO)C(O)CF)c(=O)[nH]c1=O (stereo not given)
not listed: unidentified adenovirus [8]
inactive: all other assays above

O=c1[nH]c(=O)n(COC(CO)C(O)CF)cc1I (stereo not given)
not listed: [7] | unidentified adenovirus [8] | Pichinde virus
inactive: all other assays above

O=c1ccn(COC2COP(=O)(Oc3ccc([N+](=O)[O-])cc3)OC2CF)c(=O)[nH]1 (stereo not given)
inactive: Vaccinia virus | unidentified adenovirus [2] | [6]
